14 molecules from ChEMBL document CHEMBL1177718, “Phosphoramidate ProTides of 2'-C-methylguanosine as highly potent inhibitors of hepatitis C virus. Study of their in vitro and in vivo properties” (J Med Chem, 2010) can be followed below.

Data set [1] can be described thus: Cytotoxicity against human HuH7 cells after 72 hrs by celltiter-glo assay. The format is cell-based, Huh-7. In outline:
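Replicon 1b Huh7 cells seeded 2 × 10⁴/well; after 24 h, 11 serial 2× dilutions from 100 μM (three repeats each) with no-compound control; 72 h at 37 °C, CO₂, log-phase growth; viability by CellTiter-Glo luminescence; CC₅₀ = concentration giving 50% signal.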

The next data set concerns Hepatitis C virus. Kind of data set: Antiviral activity against HCV1b infected in human HuH7 cells assessed as inhibition of viral replication after 48 hrs by luciferase reporter gene assay. As to conditions: genotype 1b, Huh-7, 48 h. The format is functional, organism-based, Hepacivirus hominis. In outline: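 Huh7 cells carrying genotype 1b bicistronic subgenomic replicon, seeded 2 × 10⁴/well without G-418; compounds added 18-24 h later, 48 h exposure; 3× or 4× serial dilutions over 0.0001-10 μM in triplicate/quadruplicate; Renilla luciferase read-out versus untreated cells; EC₅₀ by four-parameter sigmoidal nonlinear regression; at least three independent assays.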
For orientation: In a reporter assay the amount or activity of a reporter protein is the signal.

Data set [2] can be described thus: Metabolic stability in dog plasma assessed as compound remaining at 1 ug/ml after 4 hrs. The format is ADME, cell-free, Canis lupus familiaris. As to conditions: read-out: Stability. The essentials:
(§1)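 Duplicate incubations; compound at final 1 μg/mL in plasma preincubated and kept at […]; samples taken at 30 or 240 min, quenched with ice-cold acetonitrile, centrifuged, supernatant diluted with water; parent quantified by LC-MS/MS (Polar-RP column, formic acid water/acetonitrile gradient, positive ion mode); % remaining reported.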

Data set [3] in a line: Metabolic stability in rat plasma assessed as compound remaining at 1 ug/ml after 30 mins. The format is ADME, cell-free. As to conditions: read-out: Stability. In outline: as §1
Data set [4] is described as follows: Metabolic stability in cynomolgus monkey plasma assessed as compound remaining at 1 ug/ml after 30 mins. The format is ADME, cell-free, Macaca fascicularis. The note with it: read-out: Stability. The essentials: as §1
Data set [5] in a line: Metabolic stability in cynomolgus monkey plasma assessed as compound remaining at 1 ug/ml after 4 hrs. The format is ADME, cell-free, Macaca fascicularis. As to conditions: read-out: Stability. In outline: as §1
The species entered for data set [6] is Homo sapiens. As to the kind of experiment: Metabolic stability in human plasma assessed as compound remaining at 1 ug/ml after 30 mins.
Data set [7] is described as follows: Metabolic stability in rat plasma assessed as compound remaining at 1 ug/ml after 4 hrs. The format is ADME, cell-free. As to conditions: read-out: Stability. The essentials:
as §1

Data set [8] can be described thus: Metabolic stability in dog plasma assessed as compound remaining at 1 ug/ml after 30 mins. The note with it: read-out: Stability. The format is ADME, cell-free, Canis lupus familiaris. In outline: as §1
Data set [9] is described as follows: Metabolic stability in mouse plasma assessed as compound remaining at 1 ug/ml after 30 mins. The format is ADME, cell-free. As to conditions: read-out: Stability.
Data set [10] can be described thus: Metabolic stability in mouse plasma assessed as compound remaining at 1 ug/ml after 4 hrs. The note with it: read-out: Stability. The format is ADME, cell-free.
Data set [11] is filed under the species Homo sapiens. As to the kind of experiment: Metabolic stability in human plasma assessed as compound remaining at 1 ug/ml after 4 hrs.
The nature of data set [12]: Cmax in ICR mouse plasma at 50 mg/kg, po by LC-MS/MS analysis. The format is ADME, organism-based. Further details: dose 50 mg/kg, route oral.
The next data set relates to Plasma. As to the kind of experiment: Dose normalized AUC in ICR mouse plasma at 50 mg/kg, po by LC-MS/MS analysis. The format is ADME, organism-based. Further details: dose 50 mg/kg, route oral. As to conditions: in vivo.

The CC50 is the concentration that lowers cell viability or growth by half. By EC50 is commonly meant the concentration giving half of the maximal effect. As for `C[C@H](NP(=O)(OC[C@H]1O[C@@H](n2cnc3c(=O)[nH]c(N)nc32)[C@](C)(O)[C@@H]1O)Oc1cccc2ccccc12)C(=O)OC1CCCC1` (stereo not given in full), the CC50 at 72 h in [1] is over 100000 nM. Further, the EC50 with Hepatitis C virus is 70 nM.

For the molecule `CCCCOC(=O)[C@H](C)NP(=O)(OC[C@H]1O[C@@H](n2cnc3c(=O)[nH]c(N)nc32)[C@](C)(O)[C@@H]1O)Oc1cccc2ccccc12` (stereo not given in full), the remaining at 4 h, 1 ug/ml in data set [2] is 90%; in [5], 81%; in data set [7], 0%; in data set [10], 0%; in the data set filed under Homo sapiens [11], 97%. The remaining at 0.5 h, 1 ug/ml came out at 0.4% in data set [3]; 98% in [4]; 100% in the data set listed under Homo sapiens [6]; 95% in data set [8]; 0% in data set [9]. Further, the CC50 at 72 h in data set [1] was over 100000 nM. Further, the EC50 in the data set with Hepatitis C virus came to 100 nM.

With `CCCCCOC(=O)[C@H](C)NP(=O)(OC[C@H]1O[C@@H](n2cnc3c(=O)[nH]c(N)nc32)[C@](C)(O)[C@@H]1O)Oc1cccc2ccccc12` (stereo not given in full), the remaining at 4 h, 1 ug/ml in data set [2] is 98%; in data set [5], 94%; in data set [7] it was 0%; in data set [10] it was 0%; in the data set filed under Homo sapiens [11], 96%. The remaining at 0.5 h, 1 ug/ml is 0% in [3]; 94% in data set [4]; 100% in the data set filed under Homo sapiens [6]; 98% in data set [8]; 0% in data set [9]. The EC50 with Hepatitis C virus came out at 91 nM.

Consider `C[C@H](NP(=O)(OC[C@H]1O[C@@H](n2cnc3c(=O)[nH]c(N)nc32)[C@](C)(O)[C@@H]1O)Oc1cccc2ccccc12)C(=O)OC1CCCCC1` (stereo not given in full), for which the remaining at 4 h, 1 ug/ml in data set [2] was found to be 100%; in data set [5], 100%; in data set [7] it was 0.5%; in data set [10], 0%; in the data set listed under Homo sapiens [11], 100%. Also, the remaining at 0.5 h, 1 ug/ml in data set [3] worked out at 2.5%; in data set [4], 100%; in the data set filed under Homo sapiens [6] it was 100%; in data set [8] it was 100%; in [9], 2.9%. Also, in data set [1], the CC50 at 72 h is over 100000 nM. Besides, the EC50 in the data set on Hepatitis C virus is 45 nM.

For the molecule `C[C@H](NP(=O)(OC[C@H]1O[C@@H](n2cnc3c(=O)[nH]c(N)nc32)[C@](C)(O)[C@@H]1O)Oc1cccc2ccccc12)C(=O)OCCc1ccccc1` (stereo not given in full), the CC50 at 72 h in data set [1] is over 100000 nM. In addition, in the data set with Hepatitis C virus, the EC50 worked out at 90 nM.

Molecule `C[C@H](NP(=O)(OC[C@H]1O[C@@H](n2cnc3c(=O)[nH]c(N)nc32)[C@](C)(O)[C@@H]1O)Oc1cccc2ccccc12)C(=O)OCCCc1ccccc1` (stereo not given in full) came in with a CC50 at 72 h in [1] of over 100000 nM. The concentration giving a half-maximal response (EC50) with Hepatitis C virus is 170 nM.

Take `CSCC[C@H](NP(=O)(OC[C@H]1O[C@@H](n2cnc3c(=O)[nH]c(N)nc32)[C@](C)(O)[C@@H]1O)Oc1cccc2ccccc12)C(=O)OC(C)C` (stereo not given in full): the remaining at 4 h, 1 ug/ml in data set [2] was 100%; in [5] it was 93%; in data set [7] it was 0.5%; in data set [10], 32%. In addition, the remaining at 0.5 h, 1 ug/ml in data set [3] worked out at 2.3%; in [4], 96%; in data set [8] it was 100%; in data set [9] it was 76%. Also, in data set [1], the CC50 at 72 h is over 100000 nM. Besides, the EC50 in the data set on Hepatitis C virus turned out to be 340 nM.

Regarding `CC(C)(NP(=O)(OC[C@H]1O[C@@H](n2cnc3c(=O)[nH]c(N)nc32)[C@](C)(O)[C@@H]1O)Oc1cccc2ccccc12)C(=O)OCc1ccccc1` (stereo not given in full), the remaining at 4 h, 1 ug/ml in data set [2] is 100%; in data set [5] it was 83%; in data set [7], 0%; in [10], 0%; in the data set filed under Homo sapiens [11], 41%. Also, the remaining at 0.5 h, 1 ug/ml came to 0% in data set [3]; 92% in data set [4]; 100% in the data set listed under Homo sapiens [6]; 100% in data set [8]; 0% in [9]. Besides, the EC50 in the data set with Hepatitis C virus is 1500 nM.

On to `CC(C)[C@H](NP(=O)(OC[C@H]1O[C@@H](n2cnc3c(=O)[nH]c(N)nc32)[C@](C)(O)[C@@H]1O)Oc1ccc2ccccc2c1)C(=O)OCc1ccccc1` (stereo not given in full), for which the remaining at 4 h, 1 ug/ml in data set [2] was determined as 99%; in data set [5], 95%; in [7], 22%; in data set [10], 76%; in the data set filed under Homo sapiens [11], 100%. For the same molecule, the remaining at 0.5 h, 1 ug/ml stood at 49% in data set [3]; 100% in [4]; 93% in the data set filed under Homo sapiens [6]; 95% in data set [8]; 99% in [9]. The CC50 at 72 h in data set [1] is over 100000 nM. In the data set on Hepatitis C virus, the EC50 is 1700 nM.

`CC(OC(=O)[C@@H](NP(=O)(OC[C@H]1O[C@@H](n2cnc3c(=O)[nH]c(N)nc32)[C@](C)(O)[C@@H]1O)Oc1cccc2ccccc12)C(C)C)c1ccccc1` (stereo not given in full): the remaining at 0.5 h, 1 ug/ml in the data set filed under Homo sapiens [6] amounted to 97%; in data set [8], 100%; in data set [9], 100%. Besides, in the data set with Hepatitis C virus, the EC50 was over 3000 nM.

On to `CC(C)[C@H](NP(=O)(OC[C@H]1O[C@@H](n2cnc3c(=O)[nH]c(N)nc32)[C@](C)(O)[C@@H]1O)Oc1cccc2ccccc12)C(=O)OCCc1ccccc1` (stereo not given in full), for which the half-maximal cytotoxic concentration (CC50) at 72 h in [1] was over 100000 nM. Moreover, the EC50 with Hepatitis C virus came to 1700 nM.

In general, Cmax refers to the maximum level reached in the sampled fluid or tissue. Broadly, the AUC is concentration integrated over time. In turn, `CC(C)[C@H](NP(=O)(OC[C@H]1O[C@@H](n2cnc3c(=O)[nH]c(N)nc32)[C@](C)(O)[C@@H]1O)Oc1cccc2ccccc12)C(=O)OCc1cccc(Cl)c1` (stereo not given in full) gave a Cmax in data set [12] of 388 ng/mL. In the data set on Plasma, this molecule registered an AUC of over 33 ng·h/mL. For the same molecule, the remaining at 0.5 h, 1 ug/ml came to 100% in the data set filed under Homo sapiens [6], 90% in data set [8] and 79% in data set [9]. In addition, the EC50 in the data set on Hepatitis C virus is 680 nM.

`Cc1ccccc1COC(=O)[C@@H](NP(=O)(OC[C@H]1O[C@@H](n2cnc3c(=O)[nH]c(N)nc32)[C@](C)(O)[C@@H]1O)Oc1cccc2ccccc12)C(C)C` (stereo not given in full) returned a Cmax in data set [12] of 668 ng/mL. The AUC with Plasma turned out to be 52 ng·h/mL. The figures for the remaining at 0.5 h, 1 ug/ml (in the data set filed under Homo sapiens [6]; in [8]; in [9]) were 100%, 100% and 67%, respectively. This molecule yielded a CC50 at 72 h in data set [1] of over 100000 nM. For the same molecule, in the data set on Hepatitis C virus, the EC50 is 1000 nM.

For the molecule `CC(C)[C@H](NP(=O)(OC[C@H]1O[C@@H](n2cnc3c(=O)[nH]c(N)nc32)[C@](C)(O)[C@@H]1O)Oc1cccc2ccccc12)C(=O)OCC(C)(C)C` (stereo not given in full), in data set [12], the peak level (Cmax) was 652 ng/mL. In addition, in the data set on Plasma, the AUC is over 45 ng·h/mL. The remaining at 0.5 h, 1 ug/ml in the data set listed under Homo sapiens [6] stood at 91%; in data set [8], 79%; in data set [9], 77%. For the same molecule, the CC50 at 72 h in data set [1] is over 100000 nM. The EC50 in the data set with Hepatitis C virus is 1500 nM.
